Measurements of several laboratories.
Compare with care: the assays were run in different laboratories.
Organism: Plasmodium falciparum
Effect on: parasite growth
Technique: SYBR Green

Cn1cc2c3c1C(=O)C(N)=CC3=NCC2
IC50 (DD2; blood stage): 3550 nM

O[C@H](CN[C@H](COCC1CC1)Cc1ccccc1)c1cc(Cl)cc2c1-c1ccc(Cl)cc1C2
IC50 (W2; 48 h, drug-resistant strain, blood stage): 2.8 nM

C[C@@H]1CC[C@H]2[C@@H](C)C(=O)O[C@@H]3O[C@@]4(C)CC[C@@H]1[C@]32OO4
EC50 (72 h): 14 nM

CCCCCCCNCC(O)c1cc(Cl)cc2c1-c1ccc(Cl)cc1C2 (racemic)
IC50 (W2; 48 h, drug-resistant strain, blood stage): 18.6 nM

O=Cc1cn(Cc2cn(-c3ccnc4cc(Cl)ccc34)nn2)c2ccccc12
inhibition (3D7; 10 µM, blood stage): 24.5%

O=C1c2[nH]cc3c2C(=NCC3)c2c(-c3ccc(O)cc3)c[nH]c21
IC50 (3D7; blood stage): 2090 nM

CCCCCNC[C@@H](O)c1cc(Cl)cc2c1-c1ccc(Cl)cc1C2
IC50 (W2; 48 h, drug-resistant strain, blood stage): 8.6 nM

COCC(=O)N1CCC[C@H](C(=O)NCc2nc(-c3ccc(C#N)cc3)cs2)C1
EC50 (DD2; 72 h, blood stage): 18 nM

Cn1cc2c3c1C(=O)C(N)=CC3=[N+](C)CC2
IC50 (3D7; blood stage): 1140 nM

CC(O)(CS(=O)(=O)c1ccc(F)cc1)C(=O)Nc1ccc(C#N)c(C(F)(F)F)c1 (centres unmarked)
IC50 (DD2; 48 h, drug-resistant strain, blood stage): > 10000 nM

CCCCCCNCC(O)c1cc(Cl)cc2c1-c1ccc(Cl)cc1C2 (racemic)
IC50 (W2; 48 h, drug-resistant strain, blood stage): 6 nM

Cn1cc2c3c1C(=O)C(NCCc1ccc(O)cc1)=CC3=NCC2
IC50 (3D7; blood stage): 3310 nM

CCN(CC)CCCC(C)Nc1ccnc2cc(Cl)ccc12 (centres unmarked)
IC50 (MDR, TM90; 72 h, drug-resistant strain, blood stage): 354 nM

COc1ccc(C2CC3=C(C(=O)O2)C(c2ccccc2Cl)C(C(=O)OC(C)(C)C)=C(C)N3)cc1OC (mixture of isomers)
EC50 (3D7; 72 h, blood stage): > 13000 nM

C[N+]1=C2C=C(N)C(=O)c3[nH]cc(c32)CC1
IC50 (W2; blood stage): 681 nM

CCCN(CCc1cccs1)[C@H]1CCc2c(O)cccc2C1
IC50 (DD2; 48 h, drug-resistant strain, blood stage): 9270 nM

CC(C)C[C@@H](C=O)NC(=O)[C@H](CC(C)C)NC(=O)[C@H](CC(C)C)NC(=O)OCc1ccccc1
EC50 (DD2; blood stage): 69 nM

C[N+]1=C2C=C(NCCc3ccc(O)cc3)C(=O)c3[nH]cc(c32)CC1
IC50 (W2; blood stage): 32.3 nM

COCC(=O)N1CCC[C@H](C(=O)NCc2nc(-c3ccccc3)cs2)C1
EC50 (DD2; 72 h, blood stage): 69 nM

O[C@H](CNCCN1CCN(C(c2ccccc2)c2ccccc2)CC1)c1cc(Cl)cc2c1-c1ccc(Cl)cc1C2
IC50 (W2; 48 h, drug-resistant strain, blood stage): 13 nM
